Reference: ChEMBL document CHEMBL4513216, “Probing the Open Global Health Chemical Diversity Library for Multistage-Active Starting Points for Next-Generation Antimalarials” (ACS Infect Dis, 2020)

Test: Toxicity liver stage against HepG2, at 10uM
Format: cell-based
Design: test concentration 10 uM, cell line HepG2-A16-CD81EGFP
Settings: human, HepG2-A16-CD81EGFP cells; read-out: INHIBITION
Outline: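 Uninfected HepG2-A16-CD81EGFP cells, 3 × 10^3 per well, 1536-well, plated on prespotted compound at 10 μM final, parasite-free screening media added to match infected plates; puromycin 10 μM positive, DMSO 0.5% negative; run in parallel with 48 h PbLuc assay at 37 °C, 5% CO2; viability by CellTiter-Glo luminescence, normalized to controls.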

SMILES | cytotoxicity at 10 µM [%]
COc1cccc(CNC(=O)CCC2=Nc3ccccc3S(=O)(=O)N2)c1 | 4.19
CCOC(=O)CNC(=O)NCc1cccn1Cc1ccccc1F | -2.24
O=C(Nc1ncc[nH]1)c1cc(-c2cccnc2)n[nH]1 | 5.69
O=C(CSC1=NS(=O)(=O)c2cc(F)ccc2N1)Nc1ccc(Cl)c(Cl)c1 | 11.5
CCCS(=O)(=O)NCc1nc(C)cc(N2CCCC2)n1 | 8.09
COC(=O)CCC(=O)N1CCc2nc(C(=O)N3CCCCC3)sc2CC1 | 15.4
CCOCC1CN(C(=O)[C@H]2CCCO2)Cc2nnn(CC3CC3)c21 (stereo not given in full) | -1.99
Cc1nc(-c2cnn(C)c2)nc2c1CN(C(=O)c1ccc[nH]1)CC2 | 13
CCn1nnc2c1C(COCCN(C)C)CN(c1nncs1)C2 (stereo not given) | 1.52
Cc1ccc(N2CC[C@@H]3[C@@H](CO[C@H]3CNC(=O)c3ccco3)C2)nn1 | 9.43
Cc1noc([C@@]23CCO[C@@H]2CCN(C(=O)c2cc(C)c(C)s2)C3)n1 | 8.73
COCCN1C(=O)[C@]2(CC[C@@H]3CN(C(=O)NC(C)C)C[C@@H]32)N=C1C | -57.5
Cc1ccsc1C(=O)N1CCC2(CC(C(=O)N(C)C(C)C)=NO2)C1 (stereo not given) | -126
COCC(=O)N1CCCn2c(CN3CCCC3)nnc2C1 | -130
O=S(=O)(C1CC1)N1CCC2(COCc3cnc(NCC4CC4)nc32)C1 (stereo not given) | 6.38
Cc1ccc2c(c1)C1(CC2)CCN(c2nncs2)CC1 | 9.43
Cc1nc(NCc2ccccn2)c2c(n1)c(C)nn2C | -1.02
COc1cc2cc(C(=O)NCC(=O)O)n(C)c2c(OC)c1OC | -77.3
COc1ccccc1C(=O)Nc1c(F)c(C(=O)NCCC(C)C)nn1C | -11.1
Cc1nn(C)c2c(NCc3ccc(F)cc3)nc(C3CC3)nc12 | 0.107
Cc1cc(C)n(C(=O)c2cn(C)nc2S(=O)(=O)N2CCSCC2)n1 | -2.64
CCc1cc(=O)n(CC(=O)N2CCC(C)CC2)c(-c2ccccc2)n1 | 10.8

SMILES | cytotoxicity at 10 µM [%]
Fc1ccc(Nc2ccc(C3CCN(Cc4ncc[nH]4)CC3)nc2)nc1 | -1.85
O=C(O)c1ccccc1-c1ccc(CNC(=O)C2CCOCC2)cc1 | 1.33
CCS(=O)(=O)CCCN1CCSCC1c1ccc(Cl)cc1 (stereo not given) | -5.05
N#CC1(C(=O)N2CCOC(c3ccc(Cl)cc3)C2)CCCC1 (stereo not given) | 1.36
COc1ccccc1CC(C)(C)C(=O)NCC(=O)Nc1cccnc1 | 9.21
CN(C)C(=O)CCC[S+]([O-])Cc1cc(Cl)ccc1Cl (stereo not given) | 12.5
CN(C)C(=O)CCC[S+]([O-])Cc1ccc(Cl)c(Cl)c1 (stereo not given) | 12.4
Cn1cccc(NC(=O)NCCc2cccc(O)c2)c1=O | -43.6
CCn1cnnc1CNC(=O)NCC(C(C)C)N1CCOCC1 (stereo not given) | 13.5
CSCCC(NC(N)=O)C(=O)NCc1ccc(-n2cccn2)cc1 (stereo not given) | 18
CSCc1cc(F)ccc1CNC(=O)N1CCC(CO)CC1 | 1.82
CC(C(N)=O)N(C)Cc1ccccc1C(F)(F)F (stereo not given) | -5.54
NC(=O)Nc1ccc(C(=O)NCCn2cccc2)cc1 | -1.23
CCC(CNC(=O)c1ccccc1Br)N1CCc2ccccc2C1 (stereo not given) | 16.6
CC(C)CCCC(C)NC(=O)c1ccc(OCC(N)=O)cc1 (stereo not given) | 10.2
C=C(C)CN1CCC(NC(=O)NCCc2cccc(C(N)=O)c2)CC1 | 11.4
CCOCC(=O)NC1(c2cccc(Cl)c2)CC1 | 3
CSc1ccc(CN(C)Cc2noc(C(C)(C)C)n2)cc1 | -8.58
Cc1cccc(C2(NC(=O)CCCn3cncn3)CCCC2)c1 | 15
Cc1ccccc1CN(C)C(=O)Cn1nc(-c2ccc(F)cc2)oc1=O | -19.3
CN(Cc1nnc(C2CC2)o1)C1CCN(CCc2cccs2)C1 (stereo not given) | -2.01
CCc1nc(CN2CCCC(N(C)CCc3cccs3)C2)no1 (stereo not given) | 15.5

SMILES | cytotoxicity at 10 µM [%]
CCOc1ncccc1NC(=O)Nc1c(C)nn(C(C)C)c1C | 17.8
CCN(c1ccccc1)S(=O)(=O)c1cc(C(=O)O)cc2c1CCC2 | 9.69
CCN(CC1CCOC1)C(=O)c1cc(Cl)c2c(c1)OCO2 (stereo not given) | 8.88
CCNC(=O)N1CCC(NC(=O)NCCc2cc(F)cc(F)c2)C1 (stereo not given) | -43.4
O=C(NCc1ccccc1OCC1CC1)C1CCOC1 (stereo not given) | 4.94
CC(C)(C)c1nc(CN2CCCC2c2nnc3ccccn23)no1 (stereo not given) | -1.99
Cc1ccsc1CNC(=O)c1ccc(N2CCOC2=O)cc1 | 22.2
Cc1nc(C(=O)N2CC(C)Sc3ccccc32)cs1 (stereo not given) | -3.71
NS(=O)(=O)CCNC(=O)c1nnn(-c2ccccc2)c1C1CC1 | -12.2
CCc1nc(CCNC(=O)C2CCOC2)sc1C (stereo not given) | -20.4
CC(C)(C)c1nc(CN2CCC(c3nc4cc(Cl)ccc4o3)CC2)no1 | 3.9
Cc1ccc(CN2CCC3(CC(C(=O)NC4CCC4)=NO3)C2)o1 (stereo not given) | -97.5
Cc1ccoc1C(=O)N1C[C@@H](OCC2CCOCC2)[C@H]2OCCC[C@H]21 | 4.11
Cn1cccc1C(=O)N1CCCC2(CCCN2Cc2cccnc2)C1 (stereo not given) | 2.88
Cc1cc(N2CCC3(CCCN(CCO)C3=O)C2)nc2ccccc12 (stereo not given) | 3.69
COCCC(=O)N1CCCC(CCC(=O)Nc2ccc(Cl)cc2)C1 (stereo not given) | 6.48
COc1cccc2c(=O)n(C3CCNCC3)cnc12 | -53.4
CCn1ccnc1CN(C)c1cc(N(C)C)ncn1 | -42.1
CCCN1CCC(CC(=O)N2CC(C)(C)[C@@](C)(O)C2)CC1 | 2.65
Cc1nn(C)c(C)c1NC(=O)c1cccc(CN2CC[C@H](O)C2)c1 | 1.08
CCNC(=O)C1CCN(Cc2ccc(C(=O)Nc3nnc(C)s3)cc2)C1 (stereo not given) | -0.834
CCN1CCCC(C)(C(=O)NCc2nncn2CCc2ccccc2)C1 (stereo not given) | -10.2

SMILES | cytotoxicity at 10 µM [%]
COc1ccc(CN(C)C2CSCCSC2)c2cccnc12 | 31.7
COCCC1(C(=O)O)CCCN(Cc2cc3c(cc2C)OCO3)C1 (stereo not given) | -2.37
CN1CCN(c2cnn(CCn3cccn3)c(=O)c2)CC1 | -47.4
COc1ccc2c(c1)OCC(Cc1ccc(C)nc1N)C2 (stereo not given) | -2.57
CN(C)CCNc1ccc(-c2nc(COc3ccccc3)no2)cn1 | 10.2
Cc1cc2c(c(-c3cncc(C(=O)N4CCCC4)n3)c1)OC(CN)C2 (stereo not given) | -45.7
Cc1cc(CN(C)Cc2csc(-c3cccs3)n2)n[nH]1 | -4.14
Cc1nc(-c2cn(CCN)nn2)n(-c2ccc3c(c2)CCC3)n1 | 2.86
COCCN(C)C[C@@H]1CN(C(=O)c2ccc(=O)n(C)c2)C[C@@H]1CO | -11.1
CC[C@@]1(O)CCN(Cc2cc(C3CCCCC3)no2)C[C@H]1O | -4.18
CCN1CCN(Cc2nc(CCc3ccccc3)n[nH]2)CC1 | -10.7
O=c1c2ccc(C(F)(F)F)cc2ncn1CCCN1CCCCC1CO (stereo not given) | -5.98
Cc1nonc1C1CCCN1Cc1ccc(C(=O)Nc2nccs2)cc1 (stereo not given) | 76.7
Cn1c(-c2cc3n(n2)CCCN(CC(=O)O)C3)nc2ccccc21 | 2.68
O=C1N(CCC2CCCCC2)CCCC1(O)CNCCc1ccccc1 (stereo not given) | -8.92
CN1CCCC2(CC1)CCN(C(=O)CCc1ccccc1O)CC2 | -32.1
COc1cccc(-c2nccnc2C2CCN(C(C)=O)CC2)c1 | 1.47
CCN1CCN(c2ncc(-c3cc(C)no3)c(-c3ccc(C)s3)n2)CC1 | 2.44
Cc1csc2nc3n(c(=O)c12)CCN(C(=O)c1ccncc1)CC3 | -2.65
Cc1ccc(NC2CCN(C(=O)COCC3CC3)CC2)nn1 | 0.132
Cc1nc(C)n(CC2CCCN(Cc3noc(C)n3)C2)n1 (stereo not given) | -1.87
CCc1ncncc1C(=O)N1CCCN(Cc2ccc(C)cc2)CC1 | -0.611

SMILES | cytotoxicity at 10 µM [%]
c1ccc(-n2ncc(CNCC3CCCN3c3cccnn3)n2)cc1 (stereo not given) | -6.71
NC(=O)C1CN(C(=O)Nc2ccccc2-c2cccs2)CCO1 (stereo not given) | -4.84
CC(C)C(C(=O)N1CCC(Nc2cccnn2)CC1)n1cncn1 (stereo not given) | -4.35
O=C(c1cc(C2CC2)on1)N1CCCC(n2cncn2)C1 (stereo not given) | -14
NC(=O)C1CCCN(C(=O)c2cnc3c(cnn3C3CCCC3)c2)C1 (stereo not given) | -5.54
Clc1ccc(C2(CNC3=NCCN3)CC2)cc1 | 7.38
Cc1nc2c(c(NC3CC3)n1)CCN(C(=O)CCO)CC2 | -68.3
COCC1CN(CC2CC2)Cc2nn(CC3CC3)cc21 (stereo not given) | -71.4
COc1ncccc1CN1C[C@H]2CCN(c3ncccn3)C[C@H]2C1 | 2.66
COc1ncccc1CN1CCC2(CC1)CC(OCC1CC1)CO2 (stereo not given) | 4.33
N#Cc1ccc(CN2CC3(CCCCN3c3cccnc3)CC2=O)cc1 (stereo not given) | 0.995
COC1COC2(CCN(Cc3ccc4ccccc4n3)CC2)C1 (stereo not given) | 5.05
N#Cc1cccc(CN2CC3(CCCCN3c3cccnc3)CC2=O)c1 (stereo not given) | -7.27
O=C(C1CC=CC1)N1C[C@H]2CN(Cc3ccncc3)C(=O)[C@H]2C1 | -86.6
CS(=O)(=O)N1CCOCC2(CCN(Cc3ccc[nH]3)CC2)C1 | -7.02
c1cncc(-c2ccc3c(c2)CCC32CCN(Cc3nccs3)CC2)c1 | 36
c1ccc(CN2Cc3nccn3CC(Cn3cccn3)C2)nc1 (stereo not given) | -105
Cn1cc(N2CC3(COCCN(Cc4nccs4)C3)OCC2=O)cn1 (stereo not given) | -79.9
O=C1CCCN1CC1CN(CC2CCOCC2)Cc2nccn2C1 (stereo not given) | 1.65
COc1ccc(CN2CCc3ncnc(OC(C)C)c3CC2)cc1 | -1.99
Cc1nc(CN2C(=O)C[C@H]3[C@H]2CCN3CC2CCOC2)cs1 (stereo not given in full) | -151
O=C(NCCc1ccccc1)N1C[C@@H]2C[C@H](C(=O)N3CCCC3)[C@H](C1)O2 | 6.95
